Source: ChEMBL document CHEMBL1156191, “Characterization of the pharmacophore properties of novel selective estrogen receptor downregulators (SERDs)” (J Med Chem, 2010)
Active and inactive are the calls of the source. The rule behind the calls is not given here.

Assays:
MCF7 [1] = assay: Down regulation of ERalpha expression in human MCF7 cell nuclear fraction at 1 uM after 16 hrs by Western blotting; assay type: functional, cell-based
In short: (§1)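 MCF-7 cells steroid-depleted five days in phenol red-free medium with 5% charcoal-dextran-treated calf serum, grown to ~80% confluency, then given 1 μM compound or 0.1% EtOH vehicle for 16 h. Cytoplasmic, nuclear, matrix and insoluble fractions or whole-cell lysate prepared. Western blot with anti-ERα (F10) and infrared detection; Sp1 serves as loading reference.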

MCF7 [2] = assay: Down regulation of ERalpha expression in human MCF7 cell matrix fraction at 1 uM after 16 hrs by Western blotting; assay type: functional, cell-based; in short: as §1
Homo sapiens = organism: Homo sapiens; assay: Ratio of relative binding affinity for human ERbeta to relative binding affinity for human ERalpha
[3] = molecular target: T1, Estrogen receptor (Homo sapiens) (UniProt P03372); assay: Displacement of [3H]estradiol from full-length human estrogen receptor alpha assessed as relative binding affinity by radiometric assay relative to estradiol
T1 sequence (whole entry): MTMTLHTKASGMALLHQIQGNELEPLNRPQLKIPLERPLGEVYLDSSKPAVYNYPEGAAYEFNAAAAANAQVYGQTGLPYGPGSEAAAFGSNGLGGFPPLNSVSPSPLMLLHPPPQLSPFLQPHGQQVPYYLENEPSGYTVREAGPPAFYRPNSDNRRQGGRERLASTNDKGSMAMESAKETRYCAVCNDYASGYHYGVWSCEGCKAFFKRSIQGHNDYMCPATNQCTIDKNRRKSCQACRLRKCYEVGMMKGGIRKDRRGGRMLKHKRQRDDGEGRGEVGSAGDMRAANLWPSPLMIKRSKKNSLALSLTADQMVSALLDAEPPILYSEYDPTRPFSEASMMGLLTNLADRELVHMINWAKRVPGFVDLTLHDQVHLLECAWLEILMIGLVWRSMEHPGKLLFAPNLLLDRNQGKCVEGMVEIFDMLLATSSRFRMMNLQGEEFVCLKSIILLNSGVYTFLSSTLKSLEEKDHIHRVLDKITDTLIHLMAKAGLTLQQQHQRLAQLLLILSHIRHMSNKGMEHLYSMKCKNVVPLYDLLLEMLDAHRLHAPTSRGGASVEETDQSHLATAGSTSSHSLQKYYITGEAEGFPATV

MCF7 [4] = assay: Down regulation of ERalpha expression in human MCF7 cell cytoplasmic fraction at 1 uM after 16 hrs by Western blotting; assay type: functional, cell-based; in short: as §1
[5] = molecular target: Estrogen receptor beta (Homo sapiens) (UniProt Q92731); assay: Displacement of [3H]estradiol from full-length human estrogen receptor beta assessed as relative binding affinity by radiometric assay relative to estradiol
Estrogen receptor beta (Homo sapiens), sequence (Q92731 whole entry): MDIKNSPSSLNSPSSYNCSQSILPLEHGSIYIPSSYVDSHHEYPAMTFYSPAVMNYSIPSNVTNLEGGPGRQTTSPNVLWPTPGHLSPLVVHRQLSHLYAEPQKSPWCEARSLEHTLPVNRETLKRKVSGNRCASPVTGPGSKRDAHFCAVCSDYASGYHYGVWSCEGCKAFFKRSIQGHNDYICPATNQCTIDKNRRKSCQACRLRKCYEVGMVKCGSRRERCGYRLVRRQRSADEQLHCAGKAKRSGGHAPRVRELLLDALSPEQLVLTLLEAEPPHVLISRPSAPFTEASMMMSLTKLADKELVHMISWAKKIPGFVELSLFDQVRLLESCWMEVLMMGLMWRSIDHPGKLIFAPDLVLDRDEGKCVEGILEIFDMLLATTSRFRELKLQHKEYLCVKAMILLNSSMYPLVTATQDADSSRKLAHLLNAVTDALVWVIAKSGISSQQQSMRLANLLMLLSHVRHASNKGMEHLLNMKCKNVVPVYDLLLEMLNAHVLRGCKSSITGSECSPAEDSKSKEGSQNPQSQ

MCF7 [6] = assay: Down regulation of ERalpha expression in human MCF7 cell insoluble fraction at 1 uM after 16 hrs by Western blotting; assay type: functional, cell-based; in short: as §1
MCF7 [7] = assay: Down regulation of ERalpha expression in human MCF7 cell whole cell extract at 1 uM after 16 hrs by Western blotting; assay type: functional, cell-based; in short: as §1
MCF7 [8] = assay: Down regulation of ERalpha expression in human MCF7 cell insoluble fraction at 1 uM treated 16 hrs before estradiol challenge measured after 4 hrs by Western blotting in presence of 1 nM estradiol; assay type: functional, cell-based
In short: (§2)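 Steroid-depleted MCF-7 cells (5 d, 5% charcoal-dextran calf serum, phenol red-free medium) exposed 16 h to 1 μM compound, then 1 nM estradiol added for 4 h before fractionation into cytoplasmic, nuclear, matrix, insoluble or whole-cell extracts. ERα detected by Western blot with F10 antibody; Sp1 used as loading reference.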

MCF7 [9] = assay: Down regulation of ERalpha expression in human MCF7 cell matrix fraction at 1 uM treated 16 hrs before estradiol challenge measured after 4 hrs by Western blotting in presence of 1 nM estradiol; assay type: functional, cell-based; in short: as §2
MCF7 [10] = assay: Down regulation of ERalpha expression in human MCF7 cell nuclear fraction at 1 uM treated 16 hrs before estradiol challenge measured after 4 hrs by Western blotting in presence of 1 nM estradiol; assay type: functional, cell-based; in short: as §2
MCF7 [11] = assay: Down regulation of ERalpha expression in human MCF7 cell whole cell extract at 1 uM treated 16 hrs before estradiol challenge measured after 4 hrs by Western blotting in presence of 1 nM estradiol; assay type: functional, cell-based; in short: as §2
MCF7 [12] = assay: Down regulation of ERalpha expression in human MCF7 cell cytoplasmic fraction at 1 uM treated 16 hrs before estradiol challenge measured after 4 hrs by Western blotting in presence of 1 nM estradiol; assay type: functional, cell-based; in short: as §2
[13] = molecular target: T1, Estrogen receptor (Homo sapiens); assay: Effect on ERalpha-mediated transcriptional activity in human MCF7 cells assessed as reduction of estradiol-induced activation of pS2 mRNA expression at 1 uM treated 16 hrs before estradiol challenge measured after 4 hrs by RT-PCR analysis; assay type: cell-based
In short: (§3)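 MCF-7 cells steroid-depleted seven days in phenol red-free medium with 5% charcoal-dextran calf serum, grown to ~80% confluency, then given 1 μM compound 16 h followed by 0.1% ethanol vehicle or 1 nM estradiol for 4 h. Total RNA reverse transcribed and target mRNA quantified by real-time PCR. Repeated-measures one-way ANOVA with Tukey test.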

[14] = molecular target: T1, Estrogen receptor (Homo sapiens); assay: Effect on ERalpha-mediated transcriptional activity in human MCF7 cells assessed as reduction of estradiol-induced activation of progesterone receptor mRNA expression at 1 uM treated 16 hrs before estradiol challenge measured after 4 hrs by RT-PCR analysis; assay type: cell-based; in short: as §3
[15] = molecular target: T1, Estrogen receptor (Homo sapiens); assay: Effect on ERalpha-mediated transcriptional activity in human MCF7 cells assessed as reduction of estradiol-induced activation of carbonic anhydrase 12 mRNA expression at 1 uM treated 16 hrs before estradiol challenge measured after 4 hrs by RT-PCR analysis; assay type: cell-based; in short: as §3

SMILES | Activity (MCF7 [1]) | Activity (MCF7 [2]) | Ratio (Homo sapiens) | relative binding affinity (RBA) [3] | Activity (MCF7 [4]) | relative binding affinity (RBA) [5] | Activity (MCF7 [6]) | Activity (MCF7 [7]) | Activity (MCF7 [8]) | Activity (MCF7 [9]) | Activity (MCF7 [10]) | Activity (MCF7 [11]) | Activity (MCF7 [12]) | Activity [13] | Activity [14] | Activity [15]
O=C(O)CCCC/C=C/c1ccc(C(=C2C3CCCC2CCC3)c2ccc(O)cc2)cc1 | inactive | inactive | 0.93 | 87.4 | inactive | 81.1 | inactive | inactive | – | – | – | – | – | – | – | –
O=C(O)/C=C/c1ccc(C(=C2CCCCC2)c2ccc(O)cc2)cc1 | inactive | inactive | – | – | inactive | – | inactive | inactive | Active | Active | Active | Active | Active | – | – | –
CCC(=C(c1ccc(O)cc1)c1ccc(/C=C/C(=O)O)cc1)c1ccccc1 | inactive | inactive | – | – | Active | – | inactive | inactive | Active | Active | Active | Active | Active | Active | Active | Active
O=C(O)/C=C/c1ccc(C(=C2C3CCCC2CCC3)c2ccc(O)cc2)cc1 | inactive | inactive | – | – | Active | – | inactive | inactive | Active | Active | Active | Active | Active | Active | Active | Active
O=C(O)CCC/C=C/c1ccc(C(=C2C3CCCC2CCC3)c2ccc(O)cc2)cc1 | – | – | 1.6 | 38.5 | – | 62.8 | – | – | – | – | – | – | – | – | – | –
Oc1ccc(C(=C2CCCCC2)c2ccc(O)cc2)cc1 | – | – | – | 68 | – | 334 | – | – | – | – | – | – | – | – | – | –
COP(=O)(O)/C=C/c1ccc(C(=C2C3CCCC2CCC3)c2ccc(O)cc2)cc1 | – | – | 1 | 7.5 | – | 7.7 | – | – | – | – | – | – | – | – | – | –
O=C(O)CCCCCCCCCCOc1ccc(C(=C2C3CCCC2CCC3)c2ccc(O)cc2)cc1 | inactive | inactive | – | – | inactive | – | inactive | inactive | – | – | – | – | – | – | – | –
O=C(O)CC/C=C/c1ccc(C(=C2C3CCCC2CCC3)c2ccc(O)cc2)cc1 | – | – | 1.9 | 13.1 | – | 24.6 | – | – | – | – | – | – | – | – | – | –
O=C(O)C/C=C/c1ccc(C(=C2C3CCCC2CCC3)c2ccc(O)cc2)cc1 | – | – | 2.6 | 9 | – | 23.1 | – | – | – | – | – | – | – | – | – | –
C[C@]12CC[C@@H]3c4ccc(O)cc4C[C@@H](CCCCCCCCC[S+]([O-])CCCC(F)(F)C(F)(F)F)[C@H]3[C@@H]1CC[C@@H]2O (stereo partly drawn) | Active | Active | – | – | Active | – | Active | Active | – | – | – | – | – | – | – | –
